# Assay results pooled from the literature.
# Target: Serine/threonine-protein kinase MARK1 (MARK1, Homo sapiens, UniProt Q9P0L2)
Structure (SMILES),effect on,mode,method,concentration,measurement,result
Cc1nn(C)cc1-c1nc2c(N3CCN(Cc4ccc(Cl)cc4)CC3)c(Cl)cnc2[nH]1,binding,,competition with immobilised ligand,1 µM,remaining binding,78%
Cn1cc(-c2cccc(N3CCc4c(sc5c4CC(C)(C)C5)C3=O)c2CO)cc(Nc2ccncn2)c1=O,enzyme activity,inhibitor,,1 µM,inhibition,1%
C#Cc1n[nH]c2c(-c3cn([C@@H](C)c4ccccn4)c(=O)[nH]c3=O)cc(F)cc12,enzyme activity,inhibitor,,0.1 µM,inhibition,4.9%
Cn1cncc1[C@@](O)(COc1ccc(C#N)cc1-c1ccc(OC(F)(F)F)cc1)c1ccc(C#N)cc1,cell-free assay,,competition with immobilised ligand,1 µM,remaining binding,100%
O=c1[nH]c2ccccc2n1C1CCN(Cc2ccc(-c3[nH]c4cc5ncnc5cc4nc3-c3ccccc3)cc2)CC1,cell-free assay,,,0.5 µM,remaining signal,104%
C#Cc1n[nH]c2c(-c3cn([C@@H](C)c4ccccc4)c(=O)[nH]c3=O)cc(F)cc12,enzyme activity,inhibitor,,0.1 µM,inhibition,4.1%
Cn1cc(-c2cc(F)cc(N3CCn4c(cc5c4CCCC5)C3=O)c2CO)cc(Nc2ccc(N3CCN(C4COC4)CC3)cn2)c1=O,enzyme activity,inhibitor,,0.1 µM,inhibition,10%
Nc1ncc(-c2nc(N3CCOCC3)nc(N3CCOCC3)n2)c(C(F)F)n1,binding,,competition with immobilised ligand,10 µM,remaining binding,88%
CC(C)(C)c1cc(C=C(C#N)C#N)cc(Br)c1O,enzyme activity,inhibitor,,0.5 µM,remaining activity,98.8%
COc1ncccc1-c1cnn2ccc(N3CCN(C(=O)OC(C)C)CC3)nc12,binding,,competition with immobilised ligand,1 µM,remaining binding,100%
N#CC1(c2ccccn2)CCN(Cc2cc(C(=O)O)c(=O)n3ccccc23)CC1,cell-free assay,,competition with immobilised ligand,1 µM,remaining binding,94%
COc1cc(Nc2ncc(F)c(Nc3ccc4c(n3)NC(=O)C(C)(C)O4)n2)cc(OC)c1OC,binding,,competition with immobilised ligand,10 µM,inhibition,94%
